From ChEMBL document CHEMBL2040753, “Development of potent and selective inhibitors of aldo-keto reductase 1C3 (type 5 17β-hydroxysteroid dehydrogenase) based on N-phenyl-aminobenzoates and their structure-activity relationships” (J Med Chem, 2012)

Legend:
[1] = biological target: T1, Aldo-keto reductase family 1 member C3 (Homo sapiens, UniProt P42330); experiment: Inhibition of recombinant AKR1C3 assessed as NADP+ dependent oxidation of S-tetralol by fluorescence assay
T1 sequence (P42330 whole entry): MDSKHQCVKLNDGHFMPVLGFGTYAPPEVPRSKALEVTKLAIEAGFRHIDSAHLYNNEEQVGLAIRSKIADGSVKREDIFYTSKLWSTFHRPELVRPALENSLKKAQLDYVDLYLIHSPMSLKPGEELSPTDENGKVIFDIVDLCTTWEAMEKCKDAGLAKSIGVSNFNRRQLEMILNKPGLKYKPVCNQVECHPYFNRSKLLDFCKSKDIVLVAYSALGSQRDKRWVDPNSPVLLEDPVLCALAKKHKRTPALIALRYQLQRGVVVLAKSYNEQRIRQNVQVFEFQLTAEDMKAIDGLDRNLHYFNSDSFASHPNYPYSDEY

[2] = biological target: T2, Aldo-keto reductase family 1 member C2 (Homo sapiens, UniProt P52895); experiment: Inhibition of recombinant AKR1C2 assessed as NADP+ dependent oxidation of S-tetralol by fluorescence assay
T2 sequence (P52895 whole entry): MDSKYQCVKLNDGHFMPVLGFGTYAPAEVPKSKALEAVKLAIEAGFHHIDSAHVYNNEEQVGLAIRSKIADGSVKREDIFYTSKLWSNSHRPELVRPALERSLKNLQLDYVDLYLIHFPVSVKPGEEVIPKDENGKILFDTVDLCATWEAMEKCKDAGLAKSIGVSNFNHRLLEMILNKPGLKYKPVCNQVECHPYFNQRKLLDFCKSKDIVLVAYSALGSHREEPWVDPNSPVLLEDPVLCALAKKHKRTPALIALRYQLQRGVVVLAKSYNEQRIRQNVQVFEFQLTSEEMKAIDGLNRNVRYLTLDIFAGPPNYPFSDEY
Procedure, shortened: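 Homogeneous recombinant enzyme; continuous oxidation of S-tetralol (at each isoform's KM) with 200 μM NADP+ in 100 mM phosphate pH 7.0, 4% DMSO, 37 °C. Initial velocities compared with solvent control; quadruplicate points over a range of inhibitor concentrations; IC50 from curve fit.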

IC50 [1] [nM] | IC50 [2] [nM] | SMILES
2740 | 3260 | O=C(O)c1ccc(Nc2ccccc2C(=O)O)cc1
1890 | 48200 | Cc1ccc(Nc2ccc(C(=O)O)cc2)cc1
2500 | 24500 | CC(=O)c1ccc(Nc2ccc(C(=O)O)cc2)cc1
240 | 380 | Cc1cccc(Nc2ccccc2C(=O)O)c1
900 | 26800 | COc1cc(Nc2ccc(C(C)=O)cc2C(=O)O)cc(OC)c1
1080 | 44600 | Cc1cc(C)cc(Nc2cccc(C(=O)O)c2)c1
610 | 910 | COc1ccc(Nc2ccc(C(C)=O)cc2C(=O)O)cc1
1320 | 11100 | O=C(O)c1ccc(Nc2ccc([N+](=O)[O-])cc2)cc1
1350 | 2070 | CC(=O)c1ccc(Nc2ccccc2C(F)(F)F)c(C(=O)O)c1
3390 | 29300 | COc1ccccc1Nc1ccc(C(=O)O)cc1
2910 | 10300 | Cc1cccc(C)c1Nc1cccc(C(=O)O)c1
220 | 290 | COc1ccc(C(=O)O)c(Nc2ccc(Cl)cc2)c1
1660 | 1490 | COc1ccc(C(=O)O)c(Nc2ccccc2)c1
150 | 150 | O=C(O)c1ccccc1Nc1cccc(Cl)c1
960 | 32600 | CC(=O)c1ccccc1Nc1cccc(C(=O)O)c1
2530 | 69900 | COc1cc(Nc2ccc(C(=O)O)cc2)cc(OC)c1
40 | 1780 | O=C(O)c1cccc(Nc2ccc([N+](=O)[O-])cc2OC(F)(F)F)c1
3570 | > 100000 | O=C(O)c1cccc(Nc2cccc(C(=O)O)c2)c1
290 | 19300 | O=C(O)c1cccc(Nc2cccc([N+](=O)[O-])c2)c1
1190 | 15200 | COc1cccc(Nc2cccc(C(=O)O)c2)c1
560 | 15100 | O=C(O)c1cccc(Nc2ccccc2C(F)(F)F)c1

IC50 [1] [nM] | IC50 [2] [nM] | SMILES
500 | 11100 | O=C(O)c1ccc(Nc2cccc(C(F)(F)F)c2)cc1
40 | 510 | O=C(O)c1ccccc1Nc1cccc([N+](=O)[O-])c1
1650 | 26600 | COc1ccccc1Nc1cccc(C(=O)O)c1
500 | 190 | COc1ccc(C(=O)O)c(Nc2ccc([N+](=O)[O-])cc2)c1
130 | 400 | CC(=O)c1ccc(Nc2ccccc2C(=O)O)cc1
570 | 1110 | COc1cccc(Nc2ccccc2C(=O)O)c1
1050 | 20000 | O=C(O)c1ccc(Nc2ccc(Cl)cc2)cc1
2220 | 6780 | COc1cc(Nc2cc(OC)ccc2C(=O)O)cc(OC)c1
1670 | 21500 | Cc1cccc(Nc2ccc(C(=O)O)cc2)c1
980 | 3170 | CC(=O)c1ccc(Nc2cccc([N+](=O)[O-])c2)c(C(=O)O)c1
1180 | > 30000 | O=C(O)c1ccc(Nc2ccc(Br)cc2)cc1
890 | 3400 | COc1cc(Nc2ccccc2C(=O)O)cc(OC)c1
30 | 920 | COc1ccc(Nc2ccccc2C(=O)O)c([N+](=O)[O-])c1
460 | 7170 | O=C(O)c1cccc(Nc2cccc(Cl)c2)c1
2260 | 3580 | COc1cccc(Nc2ccc(C(C)=O)cc2C(=O)O)c1
2370 | 6300 | O=C(O)c1ccc(Nc2ccc(C(=O)O)cc2)cc1
160 | 280 | COc1ccc(C(=O)O)c(Nc2cccc(Cl)c2)c1
40 | 1070 | CC(C)(C)c1ccc(Nc2ccccc2C(=O)O)cc1
1650 | 8230 | CC(=O)c1ccc(Nc2ccc(C)cc2)c(C(=O)O)c1
360 | 56200 | COc1cc(Nc2cccc(C(=O)O)c2)cc(OC)c1
2060 | 59200 | COc1ccc(Nc2ccc(C(=O)O)cc2)c([N+](=O)[O-])c1

IC50 [1] [nM] | IC50 [2] [nM] | SMILES
570 | 1470 | COc1cccc(Nc2cc(OC)ccc2C(=O)O)c1
470 | 18700 | CC(=O)c1ccc(Nc2ccc(C(C)=O)cc2C(=O)O)cc1
1170 | 1330 | CC(=O)c1ccc(Nc2ccc([N+](=O)[O-])cc2)c(C(=O)O)c1
1550 | 18900 | CC(=O)c1ccc(Nc2ccc(C(=O)O)cc2)c(C(=O)O)c1
640 | 870 | COc1ccc(C(=O)O)c(Nc2cccc(C)c2)c1
800 | 1110 | COc1ccc(C(=O)O)c(Nc2ccc(C)cc2)c1
610 | 31600 | CC(=O)c1ccc(Nc2cc(C(=O)O)cc(C(=O)O)c2)c(C(=O)O)c1
4210 | > 100000 | O=C(O)c1ccc(Nc2cccc([N+](=O)[O-])c2)cc1
1880 | 22900 | Cc1cccc(Nc2cccc(C(=O)O)c2)c1
80 | 190 | COc1ccc(C(=O)O)c(Nc2cccc([N+](=O)[O-])c2)c1
1640 | 19900 | O=C(O)c1ccc(Nc2cccc(C(=O)O)c2)cc1
870 | 49300 | Cc1cc(C)cc(Nc2ccc(C(=O)O)cc2)c1
2210 | 22900 | COc1ccc(Nc2ccc(C(=O)O)cc2)cc1
2650 | 84400 | COc1cccc(Nc2ccc(C(=O)O)cc2)c1
730 | 2670 | CC(=O)c1ccc(Nc2cccc(C(F)(F)F)c2)c(C(=O)O)c1
250 | 490 | CC(=O)c1ccc(Nc2ccc(Br)cc2)c(C(=O)O)c1
280 | 7050 | CC(=O)c1ccc(Nc2ccc(C(C)(C)C)cc2)c(C(=O)O)c1
1450 | 8380 | COc1ccc(C(=O)O)c(Nc2cccc(C(=O)O)c2)c1
1730 | 2400 | COc1ccc(C(=O)O)c(Nc2ccccc2OC)c1
80 | 700 | COc1ccc(C(=O)O)c(Nc2ccc(C(C)(C)C)cc2)c1
600 | 2230 | CC(=O)c1ccc(Nc2ccc(Cl)cc2)c(C(=O)O)c1

SMILES | IC50 [1] [nM] | IC50 [2] [nM]
CC(=O)c1ccc(Nc2ccccc2)c(C(=O)O)c1 | 2530 | 3810
CC(=O)c1ccc(Nc2cccc(C)c2)c(C(=O)O)c1 | 1940 | 2840
CC(C)(C)c1ccc(Nc2ccc(C(=O)O)cc2)cc1 | 930 | 10300
COc1ccc(C(=O)O)c(Nc2ccc(Br)cc2)c1 | 150 | 540
O=C(O)c1cccc(Nc2ccccc2C(=O)O)c1 | 980 | 4160
CC(=O)c1ccc(Nc2ccccc2[N+](=O)[O-])c(C(=O)O)c1 | 1110 | 3970
Cc1cc(C)cc(Nc2ccccc2C(=O)O)c1 | 1090 | 2360
O=C(O)c1ccccc1Nc1ccc([N+](=O)[O-])cc1 | 160 | 280
CC(=O)c1cccc(Nc2ccc(C(C)=O)cc2C(=O)O)c1 | 650 | 1880
CC(=O)c1ccc(Nc2cccc(Cl)c2)c(C(=O)O)c1 | 1160 | 2550
CC(=O)c1cccc(Nc2cccc(C(=O)O)c2)c1 | 560 | 36600
COc1ccc(C(=O)O)c(Nc2cccc(C(F)(F)F)c2)c1 | 60 | 220
O=C(O)c1ccccc1Nc1ccc(Cl)cc1 | 70 | 410
CC(=O)c1cccc(Nc2ccccc2C(=O)O)c1 | 140 | 1550
COc1ccccc1Nc1ccccc1C(=O)O | 2220 | 1280
CC(=O)c1ccc(Nc2ccc(C(F)(F)F)cc2)c(C(=O)O)c1 | 140 | 2730
O=C(O)c1cccc(Nc2cc(C(=O)O)cc(C(=O)O)c2)c1 | > 30000 | > 100000
O=C(O)c1cccc(Nc2cc(C(F)(F)F)cc(C(F)(F)F)c2)c1 | 250 | 19200
CC(=O)c1ccc(Nc2cc(C(F)(F)F)cc(C(F)(F)F)c2)c(C(=O)O)c1 | 1760 | 16000
O=C(O)c1cccc(Nc2cccc(C(F)(F)F)c2)c1 | 320 | 16000
COc1ccc(Nc2ccccc2C(=O)O)cc1 | 90 | 700
CC(=O)c1ccc(Nc2ccccc2C(C)=O)c(C(=O)O)c1 | 4440 | 12700
COc1ccc(C(=O)O)c(Nc2ccc(C(C)=O)cc2)c1 | 500 | 270
COc1ccccc1Nc1ccc(C(C)=O)cc1C(=O)O | 3060 | 8970
Cc1ccc(Nc2ccccc2C(=O)O)cc1 | 360 | 1460
